ChEMBL document CHEMBL1128263, “N-(1-methyl-5-indolyl)-N'-(3-methyl-5-isothiazolyl)urea: a novel, high-affinity 5-HT2B receptor antagonist” (J Med Chem, 1995)

Tests used:
[1] = target: 5-hydroxytryptamine receptor 1E (Homo sapiens, UniProt P28566); experiment: The binding affinity (pKi) measured against 5-hydroxytryptamine 1E receptor (cloned human receptors in CHO cells) using […] as radioligand; type: cell-based
Procedure, shortened: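 Radioligand binding at cloned human 5-HT1E receptors expressed in CHO cells, labelled with [3H]-5-HT.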

[2] = target: 5-hydroxytryptamine receptor 2B (Rattus norvegicus, UniProt P30994); experiment: Antagonistic affinity measured as pA2 value on 5-hydroxytryptamine 2B receptor of the rat stomach fundus; type: functional, tissue-based; conditions: read-out: pA2 (converted)
Sequence of 5-hydroxytryptamine receptor 2B (P30994 whole entry): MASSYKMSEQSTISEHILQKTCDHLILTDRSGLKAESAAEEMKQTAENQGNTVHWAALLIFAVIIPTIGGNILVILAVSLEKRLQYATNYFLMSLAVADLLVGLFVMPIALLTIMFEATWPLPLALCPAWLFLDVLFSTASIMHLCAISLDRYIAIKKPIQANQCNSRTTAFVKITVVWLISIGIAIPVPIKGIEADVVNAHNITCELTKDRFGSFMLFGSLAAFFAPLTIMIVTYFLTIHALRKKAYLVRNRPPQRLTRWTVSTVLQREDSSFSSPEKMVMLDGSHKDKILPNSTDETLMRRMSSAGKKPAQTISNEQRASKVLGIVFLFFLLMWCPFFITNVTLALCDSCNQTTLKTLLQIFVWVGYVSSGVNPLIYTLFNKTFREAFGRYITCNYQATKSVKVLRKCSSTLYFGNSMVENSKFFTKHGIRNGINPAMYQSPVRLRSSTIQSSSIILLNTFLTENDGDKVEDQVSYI

[3] = target: T1, Adrenergic receptor alpha-1 (Rattus norvegicus, UniProt P15823+P23944+P43140); experiment: The binding affinity (pKi) measured against Alpha-1 adrenergic receptor of rat cortex using [3H]prazosin as radioligand
T1 sequence (P15823 whole entry): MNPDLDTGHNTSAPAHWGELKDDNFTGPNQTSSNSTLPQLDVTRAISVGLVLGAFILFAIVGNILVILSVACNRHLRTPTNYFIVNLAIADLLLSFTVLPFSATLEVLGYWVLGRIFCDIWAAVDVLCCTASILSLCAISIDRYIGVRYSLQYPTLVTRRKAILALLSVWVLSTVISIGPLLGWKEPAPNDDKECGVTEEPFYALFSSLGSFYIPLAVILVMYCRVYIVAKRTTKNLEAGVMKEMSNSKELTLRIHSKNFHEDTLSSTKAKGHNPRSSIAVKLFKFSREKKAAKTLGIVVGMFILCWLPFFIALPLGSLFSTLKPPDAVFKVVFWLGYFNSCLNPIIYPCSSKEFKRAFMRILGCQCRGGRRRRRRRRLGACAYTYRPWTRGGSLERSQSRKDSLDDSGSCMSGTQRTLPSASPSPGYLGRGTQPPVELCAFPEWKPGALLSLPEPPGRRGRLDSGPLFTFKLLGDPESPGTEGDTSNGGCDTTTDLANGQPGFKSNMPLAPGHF
T1 sequence (P23944 whole entry): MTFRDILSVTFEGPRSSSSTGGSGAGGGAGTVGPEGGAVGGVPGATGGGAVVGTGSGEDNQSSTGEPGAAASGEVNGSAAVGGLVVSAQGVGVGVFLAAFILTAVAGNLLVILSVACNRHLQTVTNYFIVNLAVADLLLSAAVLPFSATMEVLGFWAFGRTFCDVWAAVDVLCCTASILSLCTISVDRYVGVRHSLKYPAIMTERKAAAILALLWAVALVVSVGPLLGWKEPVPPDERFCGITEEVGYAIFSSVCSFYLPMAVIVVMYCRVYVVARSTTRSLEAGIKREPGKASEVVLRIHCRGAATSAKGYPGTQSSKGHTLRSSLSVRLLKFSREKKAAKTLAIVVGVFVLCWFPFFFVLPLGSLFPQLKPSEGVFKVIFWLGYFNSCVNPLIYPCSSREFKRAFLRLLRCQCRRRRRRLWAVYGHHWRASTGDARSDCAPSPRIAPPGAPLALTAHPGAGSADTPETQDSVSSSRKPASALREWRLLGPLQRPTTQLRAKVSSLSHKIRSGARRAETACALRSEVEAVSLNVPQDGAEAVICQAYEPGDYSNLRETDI
T1 sequence (P43140 whole entry): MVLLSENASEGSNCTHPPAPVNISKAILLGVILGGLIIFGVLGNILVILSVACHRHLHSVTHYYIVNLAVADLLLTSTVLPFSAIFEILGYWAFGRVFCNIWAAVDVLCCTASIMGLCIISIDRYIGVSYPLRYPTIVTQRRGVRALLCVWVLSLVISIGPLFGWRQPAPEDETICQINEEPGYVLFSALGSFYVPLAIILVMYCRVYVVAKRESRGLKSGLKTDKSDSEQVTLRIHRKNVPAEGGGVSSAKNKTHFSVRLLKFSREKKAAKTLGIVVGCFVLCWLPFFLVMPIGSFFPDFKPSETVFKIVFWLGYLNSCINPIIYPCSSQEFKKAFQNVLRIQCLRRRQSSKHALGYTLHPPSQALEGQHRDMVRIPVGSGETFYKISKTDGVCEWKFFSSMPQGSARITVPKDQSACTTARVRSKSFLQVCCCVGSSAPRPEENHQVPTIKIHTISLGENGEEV

[4] = target: D(1A) dopamine receptor (Homo sapiens, UniProt P21728); experiment: The binding affinity (pKi) measured against Dopamine receptor D1 using [3H]-SCH- 23390 as radioligand
Sequence of D(1A) dopamine receptor (P21728 whole entry): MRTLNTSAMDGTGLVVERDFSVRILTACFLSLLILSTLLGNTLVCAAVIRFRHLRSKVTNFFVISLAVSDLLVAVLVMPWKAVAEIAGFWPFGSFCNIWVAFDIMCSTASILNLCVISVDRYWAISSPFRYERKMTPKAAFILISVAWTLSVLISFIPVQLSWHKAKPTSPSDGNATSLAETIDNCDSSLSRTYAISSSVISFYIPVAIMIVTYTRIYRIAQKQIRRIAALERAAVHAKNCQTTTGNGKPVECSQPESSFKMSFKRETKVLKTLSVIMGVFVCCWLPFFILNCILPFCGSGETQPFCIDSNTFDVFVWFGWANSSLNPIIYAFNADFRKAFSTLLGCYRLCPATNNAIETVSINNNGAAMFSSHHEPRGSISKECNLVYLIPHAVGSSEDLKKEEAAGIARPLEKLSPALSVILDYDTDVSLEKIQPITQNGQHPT
Procedure, shortened: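 Binding at cloned human dopamine D1 receptors expressed in LTK cells.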

[5] = target: D(2) dopamine receptor (Homo sapiens, UniProt P14416); experiment: In vitro binding affinity was measured on Dopamine receptor D2
Sequence of D(2) dopamine receptor (P14416 whole entry): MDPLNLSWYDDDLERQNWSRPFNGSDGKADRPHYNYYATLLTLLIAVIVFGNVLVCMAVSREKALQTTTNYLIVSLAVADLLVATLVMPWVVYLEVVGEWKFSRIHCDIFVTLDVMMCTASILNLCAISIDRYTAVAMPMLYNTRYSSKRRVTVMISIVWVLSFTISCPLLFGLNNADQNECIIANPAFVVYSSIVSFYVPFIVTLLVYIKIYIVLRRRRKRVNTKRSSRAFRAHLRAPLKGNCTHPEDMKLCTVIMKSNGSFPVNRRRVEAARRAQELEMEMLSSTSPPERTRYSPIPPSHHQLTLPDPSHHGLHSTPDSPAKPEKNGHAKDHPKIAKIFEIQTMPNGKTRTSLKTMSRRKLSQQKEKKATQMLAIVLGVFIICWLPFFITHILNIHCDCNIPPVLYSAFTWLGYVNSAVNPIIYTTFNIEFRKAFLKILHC

[6] = target: GABA-A receptor; anion channel; experiment: Inhibition of [3H]muscimol binding to Gamma-aminobutyric acid A (GABA-A) receptor of rat cortex
[7] = target: Histamine H1 receptor (Cavia porcellus, UniProt P31389); experiment: The binding affinity (pKi) measured against histamine H1 receptor of guinea pig cerebellum using [3H]mepyramine as radioligand; type: tissue-based
Sequence of Histamine H1 receptor (P31389 whole entry): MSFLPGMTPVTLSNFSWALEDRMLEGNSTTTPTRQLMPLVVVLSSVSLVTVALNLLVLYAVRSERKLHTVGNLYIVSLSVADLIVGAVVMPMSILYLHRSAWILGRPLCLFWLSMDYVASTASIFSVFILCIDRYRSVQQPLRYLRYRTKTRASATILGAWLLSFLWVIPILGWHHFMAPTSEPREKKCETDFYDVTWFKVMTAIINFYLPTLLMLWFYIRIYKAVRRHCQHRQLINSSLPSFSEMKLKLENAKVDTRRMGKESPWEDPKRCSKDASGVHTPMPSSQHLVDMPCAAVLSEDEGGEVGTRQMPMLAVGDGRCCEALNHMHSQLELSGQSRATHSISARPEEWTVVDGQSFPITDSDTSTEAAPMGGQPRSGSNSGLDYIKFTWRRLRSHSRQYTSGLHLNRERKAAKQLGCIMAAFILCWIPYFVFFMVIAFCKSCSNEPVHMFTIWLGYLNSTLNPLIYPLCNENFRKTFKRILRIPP

[8] = target: T2, 5-hydroxytryptamine receptor 2C (Homo sapiens, UniProt P28335); experiment: (§1) Selectivity as the ratio of Ki value towards 5-hydroxytryptamine 2C receptor to that of pA2 value towards 5-hydroxytryptamine 2B receptor; type: functional
T2 sequence (P28335 whole entry): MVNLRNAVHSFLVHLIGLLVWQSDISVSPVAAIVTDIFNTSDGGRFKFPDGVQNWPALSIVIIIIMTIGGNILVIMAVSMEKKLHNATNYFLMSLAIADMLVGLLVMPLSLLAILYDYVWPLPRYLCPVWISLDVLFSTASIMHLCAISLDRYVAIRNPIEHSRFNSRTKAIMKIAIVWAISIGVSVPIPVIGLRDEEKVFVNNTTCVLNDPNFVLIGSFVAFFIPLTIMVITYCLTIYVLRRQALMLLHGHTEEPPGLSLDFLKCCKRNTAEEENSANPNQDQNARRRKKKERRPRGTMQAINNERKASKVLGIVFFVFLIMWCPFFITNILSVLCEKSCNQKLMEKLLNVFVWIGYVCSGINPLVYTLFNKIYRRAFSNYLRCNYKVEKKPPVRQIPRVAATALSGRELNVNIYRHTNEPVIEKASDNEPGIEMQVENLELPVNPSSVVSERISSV

[9] = target: 5-HT2C receptor (Homo sapiens); experiment: Antagonistic binding affinity measured against 5-hydroxytryptamine 2C receptor (human clone expressed in 293 cells) using [3H]mesulergine as radioligand
[10] = target: 5-hydroxytryptamine receptor 2A (Homo sapiens, UniProt P28223); experiment: Antagonistic binding affinity measured against 5-hydroxytryptamine 2A receptor (human clone expressed in 293 cells) using [3H]ketanserin as radioligand; type: cell-based, HEK293
Sequence of 5-hydroxytryptamine receptor 2A (P28223 whole entry): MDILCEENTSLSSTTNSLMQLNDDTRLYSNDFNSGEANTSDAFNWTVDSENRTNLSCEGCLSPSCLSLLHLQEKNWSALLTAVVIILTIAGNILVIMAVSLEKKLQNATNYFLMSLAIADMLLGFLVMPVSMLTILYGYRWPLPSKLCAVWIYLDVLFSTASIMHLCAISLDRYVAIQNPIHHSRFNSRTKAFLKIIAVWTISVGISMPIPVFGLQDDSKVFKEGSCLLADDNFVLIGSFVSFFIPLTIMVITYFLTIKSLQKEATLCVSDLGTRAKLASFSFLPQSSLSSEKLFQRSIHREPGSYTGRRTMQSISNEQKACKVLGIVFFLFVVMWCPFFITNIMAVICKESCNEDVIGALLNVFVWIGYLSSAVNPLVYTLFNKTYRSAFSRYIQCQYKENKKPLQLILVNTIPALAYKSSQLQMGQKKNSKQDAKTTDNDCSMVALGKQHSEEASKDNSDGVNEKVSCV

[11] = target: T2, 5-hydroxytryptamine receptor 2C; experiment: Antagonistic binding affinity measured against 5-hydroxytryptamine 2C receptor (human clone expressed in 293 cells) using [3H]mesulergine as radioligand; type: cell-based, HEK293
[12] = as §1; type: functional

Sequence of 5-hydroxytryptamine receptor 1E (P28566 whole entry): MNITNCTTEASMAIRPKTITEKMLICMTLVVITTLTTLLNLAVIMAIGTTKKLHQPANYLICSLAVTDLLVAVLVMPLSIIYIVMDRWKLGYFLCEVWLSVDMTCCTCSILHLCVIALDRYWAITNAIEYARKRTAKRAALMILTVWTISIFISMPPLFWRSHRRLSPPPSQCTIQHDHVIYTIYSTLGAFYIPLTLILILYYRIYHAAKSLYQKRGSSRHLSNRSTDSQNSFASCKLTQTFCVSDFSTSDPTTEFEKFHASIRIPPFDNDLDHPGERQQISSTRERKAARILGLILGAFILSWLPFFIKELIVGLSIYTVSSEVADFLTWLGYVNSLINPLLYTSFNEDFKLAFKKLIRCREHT

Row | Structure (SMILES) | Kb [2] | Ki [8] | Ki [9] | also measured
1 | Cc1cc(NC(=O)Nc2ccc3c(ccn3C)c2)sn1 | 11.2 nM |  |  | Ki [1]: > 100000 nM; Log Ki [3]: > -5.5; Ki [4]: > 10000 nM; Ki [5]: > 31600 nM; Log Ki [6]: > -5; Ki [7]: > 10000 nM
2 | Cc1cc(NC(=O)Nc2ccc3sccc3c2)on1 | 46.8 nM | 89.1 nM | > 6310 nM | 
3 | Cc1cc(NC(=O)Nc2ccc3sccc3c2)sn1 | 15.1 nM |  |  | Ki [10]: 6310 nM; Ki [11]: 417 nM; Selectivity [12]: 27
4 | Cn1ccc2cc(NC(=O)Nc3cccnc3)ccc21 | 38.9 nM | 110 nM |  | 
5 | Cc1cc(NC(=O)Nc2ccc3c(ccn3C)c2)on1 | 69.2 nM | 347 nM | > 6310 nM | 
